Each structure is given as a SMILES string.

Series [1] can be described thus: Ratio of IC50 for promastigote stage of Leishmania donovani MHOM/NP/02/BPK282/0c14 to Ki for Leishmania spp. trypanothione reductase.
Series [2] is described as follows: Ratio of IC50 for amastigote stage of Leishmania donovani MHOM/NP/02/BPK282/0c14 to Ki for Leishmania spp. trypanothione reductase.
The nature of series [3]: Competitive inhibition of Leishmania spp. trypanothione reductase in presence of 75 to 400 uM TS2 by Dixon plot analysis. The arrangement: species or system Leishmania sp. Put shortly: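 Recombinant L. infantum TR at 40 nM was equilibrated for 2 min at 25 °C with TS2 (75–400 µM) and inhibitor (30 nM–1 µM). The reaction was started with 40 µM NADPH, and NADPH oxidation was followed as A340 decrease (ε 6,222 M−1 cm−1). A Dixon plot was built by linear regression of reciprocal fitted rates against inhibitor concentration.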

The nature of series [4]: Binding affinity to Leishmania spp. trypanothione reductase by surface plasmon resonance analysis. The arrangement: species or system Leishmania sp. Put shortly: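 Recombinant L. infantum TR was amine-coupled to ~2000 RU on a carboxyl sensor chip. Analytes in HBS pH 7.4 + 1% DMSO were given as FastStep serial doubling injections from 1.56 to 100 µM, followed by dissociation after 100 s. A protein-free surface served as control. Sensorgrams are averages of three experiments. KD came from Scatchard plots and a global 1:1 binding fit.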
Background: In SPR one partner is held on a chip, and binding of the other changes the refractive index at the surface.

The test system of the next series is Leishmania major. The series is described as follows: Antileishmanial activity against promastigote stage of Leishmania major MHOM/SU/73/5-ASKH assessed as parasite growth inhibition after 72 hrs by Alamar blue assay. The format is functional, organism-based. Put shortly: (§1)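 Late log/stationary promastigotes were seeded at 10^6/mL in HOMEM with 20% FBS and exposed to compounds at 40–1.6 µM for 72 h at 26 °C, from 8 mM DMSO stocks. AlamarBlue was then added for 24 h at 26 °C, and absorbance was read at 550 and 630 nm. Runs were in duplicate. IC50/72h is the mean of two independent determinations.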
For orientation: Alamar Blue is a resazurin reagent that responds to reducing activity.

Series [5] is described as follows: Safety index, ratio of test compound CC50 to amphotericin B CC50 for human THP1 cells. To be noted: THP-1 cells. Type of series: ADME, cell-based.
For series [6], the system named is Leishmania donovani. The series is described as follows: Antileishmanial activity against amastigote stage of Leishmania donovani MHOM/NP/02/BPK282/0c14 infected in human THP1 cells assessed as parasite growth inhibition after 72 hrs by Giemsa staining-based assay. Type of series: functional, organism-based. As to conditions: MHOM/NP/02/BPK282/0c14, THP-1, 72 h. The essentials: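 THP-1 cells at 10^5 cells/mL differentiated with 0.1 µM PMA for 48 h at 37 °C, 5% CO2, then infected with stationary-phase promastigotes. After 24 h, compounds were added at 40–1.5 µM for 72 h. Wells were Giemsa-stained, and the infectivity index (% infected macrophages × mean amastigotes per macrophage) was counted on ≥100 cells in duplicate cultures. IC50/72h determined.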

For the next series, the system named is Leishmania tropica. The series is described as follows: Antileishmanial activity against promastigote stage of Leishmania tropica MHOM/SU/74/K27 assessed as parasite growth inhibition after 72 hrs by Alamar blue assay. The format is functional, organism-based. To be noted: MHOM/SU/74/K27, 72 h. Put shortly:
as §1

The nature of series [7]: Cytotoxicity against African green monkey Vero cells after 72 hrs by Alamar blue assay. To be noted: chlorocebus sabaeus. Type of series: cell-based. Put shortly:
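Vero cells were seeded at 10^5/mL in MEM with 10% FBS and exposed to compounds up to 600 µM for 72 h at 37 °C, 5% CO2. AlamarBlue was added for 24 h at 37 °C, with absorbance read at 550 and 630 nm. Duplicates. CC50/72h determined.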

Another series deals with Leishmania infantum. The series is described as follows: Antileishmanial activity against promastigote stage of Leishmania infantum MHOM/TN/80/IPT1 assessed as parasite growth inhibition after 72 hrs by Alamar blue assay. The format is functional, organism-based. To be noted: MHOM/TN/80/IPT1, 72 h. Put shortly: as §1
Series [8] is described as follows: Safety index, ratio of test compound CC50 to amphotericin B CC50 for African green monkey Vero cells. The format is ADME, cell-based. To be noted: chlorocebus sabaeus.
The nature of series [9]: Selectivity index, ratio of CC50 for African green monkey Vero cells to IC50 for Leishmania donovani MHOM/NP/02/BPK282/0c14. Type of series: toxicity. As to conditions: read-out: Ratio CC50/IC50. Put shortly: (§2)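 Selectivity index calculated as CC50/72h in Vero (16) or THP-1 (17) cells divided by IC50/72h against L. donovani promastigotes.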
A short description of series [10]: Selectivity index, ratio of CC50 for human THP1 cells to IC50 for Leishmania donovani MHOM/NP/02/BPK282/0c14. Type of series: toxicity. To be noted: THP-1 cells, read-out: Ratio CC50/IC50. The essentials:
as §2

The subject of series [11] is Leishmania donovani. Briefly: Antileishmanial activity against promastigote stage of Leishmania donovani MHOM/NP/02/BPK282/0c14 assessed as parasite growth inhibition after 72 hrs by Alamar blue assay. The format is functional, organism-based. To be noted: MHOM/NP/02/BPK282/0c14, 72 h. The essentials: as §1
The next series has as its system Leishmania sp. The series is described as follows: Potency index, ratio of Sb3+ Ki to test compound Ki for Leishmania spp. trypanothione reductase.
Series [12] is described as follows: Cytotoxicity against human THP1 cells after 72 hrs by Alamar blue assay. The format is cell-based. To be noted: THP-1 cells. The essentials:
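THP-1 cells were seeded at 10^5 cells/mL in RPMI-1640 with 10% FBS and adhered with 0.1 µM PMA, then exposed to compounds for 72 h at 37 °C, 5% CO2. AlamarBlue was added for 24 h at 37 °C, with absorbance read at 550 and 630 nm. Duplicates. CC50/72h determined.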

For orientation: Ki means a measure of affinity in units of concentration, obtained from inhibition or displacement. One may read the Kd as the free concentration of one partner at which half of the binding sites on the other are occupied at equilibrium, for simple one-to-one binding. What is called IC50 is the concentration needed to halve the response being measured. The term CC50 denotes the concentration giving 50% cytotoxicity. For the molecule `COc1cc(OCC=C(C)C)ccc1C(=O)/C=C/c1ccc([N+](=O)[O-])cc1`, the Ratio was determined as 6 in series [1] and 30 in series [2]. For the same molecule, in series [3], the Ki amounted to 0.45 µM. The molecule further returned a Kd in series [4] of 0.6 µM. In addition, the half-maximal inhibitory concentration (IC50) was found to be 3.3 µM in the series with Leishmania major; 14 µM in the series on Leishmania donovani [6]; 5.2 µM with Leishmania tropica; 1.6 µM with Leishmania infantum; 3 µM in the series on Leishmania donovani [11]. Further, the selectivity ratio in series [5] is 3; in series [8], 3; in series [9] it was 200; in series [10] it was 200. In addition, the CC50 at 72 h in series [7] and in [12] was 600 µM throughout. For the same molecule, the Ratio Ki in the series with Leishmania sp. stood at 3.
